Experimental findings from ChEMBL document CHEMBL1124223, “1-Substituted 7-[3-[(ethylamino)methyl]-1-pyrrolidinyl]-6,8- difluoro-1,4-dihydro-4-oxo-3-quinolinecarboxylic acids. New quantitative structure-activity relationships at N1 for the quinolone antibacterials” (1988) are described below.

Values after ≈ are worked out from the molar mass of the structure shown.

One test concerns Enterobacter. The experiment in a line: Minimum inhibitory concentration against gram-negative enterobacteriaceae. In kind it is functional. A digest of the protocol: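 This value is the geometric mean of microtitration MICs for the Gram-negative Enterobacteriaceae strains in the 11-organism panel. Aqueous stocks were prepared in 0.1 N sodium or potassium hydroxide.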
In test [1] the test system is Staphylococcus aureus. The experiment in a line: Minimum inhibitory concentration against Staphylococcus aureus (UC76). In kind it is functional. A digest of the protocol: (§1)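 MICs were determined by standard microtitration against a panel of 11 bacterial strains. Aqueous stock solutions were prepared with 0.1 N sodium or potassium hydroxide.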
Test [2] has as its target DNA gyrase (Escherichia coli) (UniProt P0AES6+P0AES4). Put plainly: Concentration required for 50% inhibition of gyrase. In kind it is protein-complex assay. A digest of the protocol:
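DNA gyrase inhibition: the drug concentration (µg/mL) giving 50% inhibition (I50) was recorded, along with the lowest concentration inducing gyrase-mediated DNA cleavage. Data come from duplicate experiments with ±50% reproducibility.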

The subject of another test is Enterobacter cloacae. Put plainly: Minimum inhibitory concentration against Enterobacter cloacae. (MA2446). In kind it is functional.
Test [3] deals with Staphylococcus aureus. Put plainly: Minimum inhibitory concentration against Staphylococcus aureus (H-228). In kind it is functional. A digest of the protocol: as §1
The subject of a further test is Pseudomonas aeruginosa. The experiment in a line: Minimum inhibitory concentration against Pseudomonas aeruginosa. (UI-18). In kind it is functional. The method in brief:
as §1

The next test concerns Klebsiella pneumoniae. The experiment in a line: Minimum inhibitory concentration against Klebsiella pneumoniae (MGH-2). In kind it is functional. The method in brief: as §1
A further test deals with Enterococcus faecalis. The experiment in a line: Minimum inhibitory concentration against Streptococcus faecalis (MGH-2). In kind it is functional. The method in brief:
as §1

The subject of test [4] is Escherichia coli. Put plainly: Minimum inhibitory concentration against Escherichia coli (H560). In kind it is functional. The method in brief: as §1
In a further test the test system is Streptococcus pneumoniae. Put plainly: Minimum inhibitory concentration against Streptococcus pneumoniae (SV-1). In kind it is functional. The method in brief:
as §1

Test [5] relates to Escherichia coli. Put plainly: Minimum inhibitory concentration against Escherichia coli (vogel). In kind it is functional. A digest of the protocol: as §1
Another test concerns Providencia rettgeri. Put plainly: Minimum inhibitory concentration against Providencia rettgeri. (M1771). In kind it is functional. The method in brief: as §1
The subject of the next test is Streptococcus pyogenes. The experiment in a line: Minimum inhibitory concentration against Streptococcus pyogenes (C203). In kind it is functional. A digest of the protocol: as §1

With `CCNCC1CCN(c2c(F)cc3c(=O)c(C(=O)O)cn(CC(F)(F)F)c3c2F)C1` (stereo unspecified), the MIC in the test with Enterobacter turned out to be 1.05 µg/mL (≈ 2.42 µM); with Staphylococcus aureus [1] it was 0.1 µg/mL (≈ 0.231 µM); against Enterobacter cloacae it was 1.6 µg/mL (≈ 3.69 µM); in the test with Staphylococcus aureus [3], 0.4 µg/mL (≈ 0.923 µM); against Pseudomonas aeruginosa, 6.3 µg/mL (≈ 14.5 µM); in the test with Klebsiella pneumoniae, 0.8 µg/mL (≈ 1.85 µM). The minimum inhibitory concentration (MIC) was determined as 0.2 µg/mL (≈ 0.461 µM) in the test with Enterococcus faecalis; 0.4 µg/mL (≈ 0.923 µM) against Escherichia coli [4]; 0.4 µg/mL (≈ 0.923 µM) in the test on Streptococcus pneumoniae; 0.8 µg/mL (≈ 1.85 µM) in the test with Escherichia coli [5]; 3.1 µg/mL (≈ 7.15 µM) in the test with Providencia rettgeri; 0.4 µg/mL (≈ 0.923 µM) against Streptococcus pyogenes. Further, the IC50 in [2] came to 26 µg/mL (≈ 60 µM).

On to `CNn1cc(C(=O)O)c(=O)c2cc(F)c(N3CCN(C)CC3)cc21` [AMIFLOXACIN], for which the MIC in the test on Enterobacter came to 0.1 µg/mL (≈ 0.299 µM); against Staphylococcus aureus [1], 0.4 µg/mL (≈ 1.2 µM); in the test on Staphylococcus aureus [3] it was 1.6 µg/mL (≈ 4.79 µM); in the test with Pseudomonas aeruginosa it was 0.8 µg/mL (≈ 2.39 µM); against Klebsiella pneumoniae, 0.2 µg/mL (≈ 0.598 µM); against Enterococcus faecalis, 3.1 µg/mL (≈ 9.27 µM). In addition, the MIC in the test with Escherichia coli [4] turned out to be 0.025 µg/mL (≈ 0.0748 µM); against Streptococcus pneumoniae, 12.5 µg/mL (≈ 37.4 µM); against Escherichia coli [5], 0.1 µg/mL (≈ 0.299 µM); against Providencia rettgeri, 0.2 µg/mL (≈ 0.598 µM); against Streptococcus pyogenes it was 12.5 µg/mL (≈ 37.4 µM).

Consider `C=Cn1cc(C(=O)O)c(=O)c2cc(F)c(N3CCC(CNCC)C3)c(F)c21` (stereo unspecified), for which the MIC against Enterobacter is 0.3 µg/mL (≈ 0.795 µM); against Staphylococcus aureus [1], 0.1 µg/mL (≈ 0.265 µM); against Enterobacter cloacae, 0.2 µg/mL (≈ 0.53 µM); in the test on Staphylococcus aureus [3], 0.4 µg/mL (≈ 1.06 µM); in the test on Pseudomonas aeruginosa, 1.6 µg/mL (≈ 4.24 µM); in the test on Klebsiella pneumoniae it was 0.4 µg/mL (≈ 1.06 µM). Besides, the MIC was 0.4 µg/mL (≈ 1.06 µM) in the test on Enterococcus faecalis; 0.1 µg/mL (≈ 0.265 µM) against Escherichia coli [4]; 0.2 µg/mL (≈ 0.53 µM) against Streptococcus pneumoniae; 0.2 µg/mL (≈ 0.53 µM) with Escherichia coli [5]; 1.6 µg/mL (≈ 4.24 µM) in the test on Providencia rettgeri; 0.1 µg/mL (≈ 0.265 µM) against Streptococcus pyogenes. Besides, the IC50 in test [2] is 2.9 µg/mL (≈ 7.68 µM).

In the case of `CCNCC1CCN(c2c(F)cc3c(=O)c(C(=O)O)cn(CCF)c3c2F)C1` (stereo unspecified), the minimum inhibitory concentration (MIC) against Enterobacter worked out at 0.23 µg/mL (≈ 0.579 µM); in the test with Staphylococcus aureus [1], 0.1 µg/mL (≈ 0.252 µM); in the test with Enterobacter cloacae, 0.2 µg/mL (≈ 0.503 µM); in the test on Staphylococcus aureus [3] it was 0.4 µg/mL (≈ 1.01 µM); against Pseudomonas aeruginosa it was 1.6 µg/mL (≈ 4.03 µM); with Klebsiella pneumoniae, 0.4 µg/mL (≈ 1.01 µM). Also, the minimum inhibitory concentration (MIC) is 0.2 µg/mL (≈ 0.503 µM) in the test with Enterococcus faecalis; 0.1 µg/mL (≈ 0.252 µM) in the test on Escherichia coli [4]; 0.1 µg/mL (≈ 0.252 µM) in the test on Streptococcus pneumoniae; 0.1 µg/mL (≈ 0.252 µM) in the test with Escherichia coli [5]; 0.8 µg/mL (≈ 2.01 µM) with Providencia rettgeri; 0.1 µg/mL (≈ 0.252 µM) with Streptococcus pyogenes. Half-maximal inhibition in [2] (IC50) required 7.5 µg/mL (≈ 18.9 µM).

Take `CN1CCN(c2c(F)cc3c(=O)c(C(=O)O)cn(CCF)c3c2F)CC1` [FLEROXACIN]: the MIC against Enterobacter amounted to 0.2 µg/mL (≈ 0.542 µM); in the test on Staphylococcus aureus [1] it was 0.2 µg/mL (≈ 0.542 µM); against Enterobacter cloacae, 0.2 µg/mL (≈ 0.542 µM); in the test with Staphylococcus aureus [3], 0.8 µg/mL (≈ 2.17 µM); with Pseudomonas aeruginosa, 1.6 µg/mL (≈ 4.33 µM); against Klebsiella pneumoniae, 0.2 µg/mL (≈ 0.542 µM). For the same compound, the MIC in the test on Enterococcus faecalis stood at 3.1 µg/mL (≈ 8.39 µM); in the test with Escherichia coli [4], 0.1 µg/mL (≈ 0.271 µM); against Streptococcus pneumoniae, 6.3 µg/mL (≈ 17.1 µM); against Escherichia coli [5], 0.2 µg/mL (≈ 0.542 µM); against Providencia rettgeri it was 0.4 µg/mL (≈ 1.08 µM); against Streptococcus pyogenes it was 6.3 µg/mL (≈ 17.1 µM).

On to `CCNCC1CCN(c2c(F)cc3c(=O)c(C(=O)O)cn(C4CCC4)c3c2F)C1` (stereo unspecified), for which the MIC in the test with Enterobacter was found to be 0.4 µg/mL (≈ 0.987 µM); against Staphylococcus aureus [1] it was 0.05 µg/mL (≈ 0.123 µM); with Enterobacter cloacae it was 0.4 µg/mL (≈ 0.987 µM); against Staphylococcus aureus [3], 0.1 µg/mL (≈ 0.247 µM); against Pseudomonas aeruginosa it was 3.1 µg/mL (≈ 7.65 µM); in the test with Klebsiella pneumoniae, 0.4 µg/mL (≈ 0.987 µM). Further, the MIC stood at 0.2 µg/mL (≈ 0.493 µM) against Enterococcus faecalis; 0.1 µg/mL (≈ 0.247 µM) in the test with Escherichia coli [4]; 0.1 µg/mL (≈ 0.247 µM) with Streptococcus pneumoniae; 0.2 µg/mL (≈ 0.493 µM) against Escherichia coli [5]; 3.1 µg/mL (≈ 7.65 µM) with Providencia rettgeri; 0.2 µg/mL (≈ 0.493 µM) with Streptococcus pyogenes. In [2], half-maximal inhibition (IC50) was put at 26 µg/mL (≈ 64.1 µM).

In the case of `CCNCC1CCN(c2c(F)cc3c(=O)c(C(=O)O)cn(-c4ccc(F)cc4)c3c2F)C1` (stereo unspecified), the MIC in the test with Enterobacter came out at 0.7 µg/mL (≈ 1.57 µM); against Staphylococcus aureus [1], 0.2 µg/mL (≈ 0.449 µM); against Enterobacter cloacae, 0.8 µg/mL (≈ 1.8 µM); against Staphylococcus aureus [3], 0.1 µg/mL (≈ 0.224 µM); in the test on Pseudomonas aeruginosa, 1.6 µg/mL (≈ 3.59 µM); in the test on Klebsiella pneumoniae, 1.6 µg/mL (≈ 3.59 µM). Further, the MIC in the test with Enterococcus faecalis came to 0.2 µg/mL (≈ 0.449 µM); in the test on Escherichia coli [4], 0.1 µg/mL (≈ 0.224 µM); against Streptococcus pneumoniae, 0.4 µg/mL (≈ 0.898 µM); with Escherichia coli [5], 0.8 µg/mL (≈ 1.8 µM); in the test on Providencia rettgeri, 1.6 µg/mL (≈ 3.59 µM); in the test with Streptococcus pyogenes, 0.4 µg/mL (≈ 0.898 µM). The compound further gave a 50% inhibitory concentration (IC50) in test [2] of 14 µg/mL (≈ 31.4 µM).

Regarding `CCNCC1CCN(c2c(F)cc3c(=O)c(C(=O)O)cn(C)c3c2F)C1` (stereo unspecified), the minimal inhibitory concentration (MIC) against Enterobacter was 0.53 µg/mL (≈ 1.45 µM); against Staphylococcus aureus [1] it was 0.2 µg/mL (≈ 0.547 µM); with Enterobacter cloacae, 1.6 µg/mL (≈ 4.38 µM); against Staphylococcus aureus [3], 1.6 µg/mL (≈ 4.38 µM); in the test on Pseudomonas aeruginosa it was 1.6 µg/mL (≈ 4.38 µM); against Klebsiella pneumoniae, 0.4 µg/mL (≈ 1.09 µM). The MIC came to 1.6 µg/mL (≈ 4.38 µM) in the test on Enterococcus faecalis; 0.1 µg/mL (≈ 0.274 µM) with Escherichia coli [4]; 0.4 µg/mL (≈ 1.09 µM) in the test on Streptococcus pneumoniae; 0.4 µg/mL (≈ 1.09 µM) against Escherichia coli [5]; 1.6 µg/mL (≈ 4.38 µM) in the test on Providencia rettgeri; 0.4 µg/mL (≈ 1.09 µM) with Streptococcus pyogenes. The IC50 in test [2] came out at 7.5 µg/mL (≈ 20.5 µM).

By MIC is commonly meant the lowest concentration that inhibits growth of the organism. The term IC50 denotes the concentration at which inhibition is half-maximal. Low values mean greater potency, high ones weaker potency.
